Measured values pooled from the literature.
Values after ≈ are worked out from the molar mass of the structure shown.

SMILES	target or system	test	test system	conditions	endpoint	value
COC(=O)c1cc(-c2cccc(NC(=O)Nc3ccc(Cl)c(Cl)c3)c2)on1	Escherichia coli	microbial growth, broth dilution	ATCC25922	–	MIC	> 64 µg/mL
Cc1c2cnccc2c(C)c2c1c1ccccc1n2Cc1ccccc1	MDA-MB-468	cell growth or viability, MTT	–	–	IC50	18 µM
Nc1ncnc2c([C@@H]3N[C@H](CO)[C@@H](O)[C@H]3O)c[nH]c12	Severe acute respiratory syndrome coronavirus	viral replication, inhibitor	Vero 76	3 µM	inhibition	0%
c1ccc2[nH]c(-c3ccc4c(c3)OCO4)nc2c1	Staphylococcus aureus	microbial growth, broth dilution	ATCC43300 MRSA	drug-resistant strain	MIC	256 µg/mL (≈ 1070 µM)
O=C(NCCc1c[nH]c2ccccc12)C(=O)c1cn(Cc2ccc(F)cc2)c2ccccc12	C4-2	cell growth or viability, MTT	–	–	IC50	> 100 µM
CCCCCCCCCOc1ccc2[nH]cc(CCN)c2c1	HN-6	cell growth or viability	–	72 h	IC50	15.9 µM
COC(=O)c1cc(-c2cccc(NC(=S)Nc3ccccc3)c2)on1	Escherichia coli	microbial growth, broth dilution	ATCC25922	–	MIC	> 64 µg/mL
Cc1ccc2nc(-c3ccc(F)cc3)[nH]c2c1	Staphylococcus aureus	microbial growth, broth dilution	ATCC43300 MRSA	drug-resistant strain	MIC	128 µg/mL (≈ 566 µM)
Cc1ccc2[nH]c3c(c2c1)CCCC3NCCc1ccc(Br)cc1 (centres unmarked)	Micrococcus luteus	microbial growth, broth dilution	DSM1790	–	MIC	2 µg/mL (≈ 5.22 µM)
COc1ncnc2c1ncn2[C@@H]1O[C@H](CO)[C@@H](O)[C@H]1O	Severe acute respiratory syndrome coronavirus	plaque formation, inhibitor	Vero C1008	–	IC50	> 300 µM
COC(=O)c1cc(-c2cccc(NC(=S)Nc3ccc(F)cc3)c2)on1	Escherichia coli	microbial growth, broth dilution	ATCC25922	–	MIC	> 64 µg/mL
O=C(O)c1cn(C2CC2)c2cc(N3CCNCC3)c(F)cc2c1=O	Micrococcus luteus	microbial growth	ATCC10240	5 µg/mL, 20 h	inhibition zone	0 mm
COC(=O)c1cc(-c2cccc(NC(=S)Nc3ccc(C#N)cc3)c2)on1	Escherichia coli	microbial growth, broth dilution	ATCC25922	–	MIC	> 64 µg/mL
OC[C@@H]1C[C@@H](O)[C@H](n2cnc3c(Cl)ncnc32)O1	Severe acute respiratory syndrome coronavirus	plaque formation, inhibitor	Vero C1008	–	IC50	> 300 µM
Cc1ccc2nc(-c3ccc(Cl)c(Cl)c3)n(Cc3ccccc3)c2c1	Staphylococcus aureus	microbial growth, broth dilution	ATCC43300 MRSA	drug-resistant strain	MIC	32 µg/mL (≈ 87.1 µM)
OCC(CCn1cnc2c(Cl)ncnc21)COCc1ccccc1 (centres unmarked)	Severe acute respiratory syndrome coronavirus	plaque formation, inhibitor	Vero C1008	–	IC50	> 300 µM
Clc1ccc(-c2nc3ccccc3n2Cc2ccccc2)cc1	Staphylococcus aureus	microbial growth, broth dilution	ATCC43300 MRSA	drug-resistant strain	MIC	256 µg/mL (≈ 803 µM)
COc1ccc2c(C(=O)C(=O)NCCc3c[nH]c4ccccc34)cn(Cc3ccc(Cl)cc3)c2c1	C4-2	cell growth or viability, MTT	–	–	IC50	> 100 µM
Cc1ccc2nc(-c3cc(Br)ccc3O)[nH]c2c1	Staphylococcus aureus	microbial growth, broth dilution	ATCC43300 MRSA	drug-resistant strain	MIC	128 µg/mL (≈ 422 µM)
Nc1nc(Cl)c2ncn([C@@H]3O[C@H](CO)[C@@H](O)[C@H]3O)c2n1	Severe acute respiratory syndrome coronavirus	plaque formation, inhibitor	Vero C1008	–	IC50	> 300 µM
COC(=O)c1cc(-c2cccc(NC(=O)Nc3ccccc3)c2)on1	Escherichia coli	microbial growth, broth dilution	ATCC25922	–	MIC	> 64 µg/mL
c1ccc2[nH]c(-c3ccncc3)nc2c1	Staphylococcus aureus	microbial growth, broth dilution	ATCC43300 MRSA	drug-resistant strain	MIC	256 µg/mL (≈ 1310 µM)
COC(=O)c1cc(-c2cccc(NC(=S)Nc3ccc([N+](=O)[O-])cc3)c2)on1	Escherichia coli	microbial growth, broth dilution	ATCC25922	–	MIC	> 64 µg/mL
CN(C)c1ccc(-c2nc3ccccc3[nH]2)cc1	Staphylococcus aureus	microbial growth, broth dilution	ATCC43300 MRSA	drug-resistant strain	MIC	128 µg/mL (≈ 539 µM)
COC(=O)c1cc(-c2cccc(NC(=O)Nc3cccc(F)c3)c2)on1	Escherichia coli	microbial growth, broth dilution	ATCC25922	–	MIC	> 64 µg/mL
C=CCn1c(-c2ccc(Cl)cc2)nc2ccc(C)cc21	Staphylococcus aureus	microbial growth, broth dilution	ATCC43300 MRSA	drug-resistant strain	MIC	32 µg/mL (≈ 113 µM)
